Converted amounts (≈) assume the structure as drawn. The source made the active and inactive calls. The rule behind the calls is not given here.
Assays:
[1] = tested on: Streptococcus mutans; test: Effect on Streptococcus mutans LMG 14558 assessed as inhibition of biofilm formation in modified Robbin's device at 0.5 ug/ml relative to BHIS control; format: functional
How it was run: (§1)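 S. mutans LMG 14558T grown at 37°C as biofilms on hydroxyapatite disks in modified Robbins' devices, in BHI plus 1% sucrose (BHIS) containing compound at the stated concentration. Biomass per disk is estimated by SYTO9 fluorescent staining and given as % of BHIS-only controls (avg ± SD). Significance by one-tailed independent-sample t test; P > 0.01 is not significant.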

[2] = tested on: Streptococcus mutans; test: Decrease in membrane fluidity of Streptococcus mutans LMG 14558 using pyrene in BHI medium at 5 ug/ml relative to BHI control; format: functional; parameters: scale not given: the % may be the effect or the level left
How it was run: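 Relative membrane fluidity (lateral diffusion) of S. mutans LMG 14558T grown in BHI with or without 5 μg/ml compound, read as pyrene intermolecular excimer-to-monomer fluorescence intensity ratio at constant temperature. Relative fluidity F = (Ie/Im treated)/(Ie/Im untreated) × Fr, with untreated BHI-grown cells set to Fr = 1.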

[3] = tested on: Streptococcus mutans; test: Effect on Streptococcus mutans LMG 14558 assessed as inhibition of biofilm formation in modified Robbin's device at 0.1 ug/ml relative to BHIS control relative to BHIS control; format: functional; how it was run: as §1
[4] = tested on: Streptococcus mutans; test: Effect on Streptococcus mutans LMG 14558 assessed as inhibition of biofilm formation in modified Robbin's device at 2 ug/ml relative to BHIS control; format: functional; how it was run: as §1
[5] = tested on: Streptococcus mutans; test: Effect on Streptococcus mutans LMG 14558 assessed as inhibition of biofilm formation in modified Robbin's device at 1 ug/ml relative to BHIS control; format: functional; how it was run: as §1
[6] = tested on: Streptococcus mutans; test: Activity against planktonic Streptococcus mutans LMG 14558; format: functional
How it was run: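 S. mutans LMG 14558T, routinely grown in BHI broth at 37°C, was tested against planktonic cells by broth microdilution in 96-well microtiter plates to give the MIC in μg/ml. The modified microdilution was also run with and without 1.5 mM glutathione, 0.025% (wt/vol) cysteine or 10 mM mannitol as ROS scavengers, including in chemically defined M1 medium.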

[7] = tested on: Streptococcus mutans; test: Effect on Streptococcus mutans LMG 14558 assessed as inhibition of biofilm formation in modified Robbin's device at 5 ug/ml relative to BHIS control; format: functional; how it was run: as §1
[8] = tested on: Streptococcus mutans; test: Susceptibility of Streptococcus mutans LMG 14558 in BHIS medium assessed as increase in biofilm formation at 5 ug/ml in presence of 0.025% cysteine; format: functional, organism-based
[9] = tested on: Streptococcus mutans; test: Effect on Streptococcus mutans LMG 14558 assessed as inhibition of biofilm formation in modified Robbin's device at 1200 ug/ml relative to BHIS control; format: functional; how it was run: as §1
[10] = tested on: Streptococcus mutans; test: Effect on Streptococcus mutans LMG 14558 assessed as inhibition of biofilm formation in modified Robbin's device at 1333 ug/ml relative to BHIS control; format: functional; how it was run: as §1
[11] = tested on: Streptococcus mutans; test: Effect on Streptococcus mutans LMG 14558 assessed as inhibition of biofilm formation in modified Robbin's device at 50 ug/ml relative to BHIS control; format: functional; how it was run: as §1

Row | SMILES | MIC [6] [µg/mL] | inhibition at 5 µg/mL [7] [%] | further results
1 | Cc1cc(O)c2c(c1)C(=O)c1cc(O)cc(O)c1C2=O [EMODIN] | > 250 | 10.9 | inhibition at 0.5 µg/mL [1]: 85.7%; Activity [2]: 21.2%; inhibition at 0.1 µg/mL [3]: 101%; inhibition at 2 µg/mL [4]: 52.1%; inhibition at 1 µg/mL [5]: 79%; Activity [8]: inactive
2 | Cc1cc(O)c2c(=O)c3c(O)cc(O)c4c5c(O)cc(O)c6c(=O)c7c(O)cc(C)c8c1c2c(c34)c(c78)c65 [HYPERICIN] | 250 (≈ 496 µM) | 47.8 | Activity [2]: 35.6%
3 | Cc1c(C(=O)O)c(O)cc2c1C(=O)c1c(O)c([C@@H]3O[C@H](CO)[C@@H](O)[C@H](O)[C@H]3O)c(O)c(O)c1C2=O [CARMINIC ACID] | > 250 | 66.5 | –
4 | O=C1c2ccccc2C(=O)c2c(O)ccc(O)c21 [QUINIZARIN] | 250 (≈ 1040 µM) | 80 | –
5 | N=C(NCCCCCCNC(=N)NC(=N)Nc1ccc(Cl)cc1)NC(=N)Nc1ccc(Cl)cc1 [CHLORHEXIDINE] | 2 (≈ 3.96 µM) | – | inhibition at 0.1 µg/mL [3]: 104%; inhibition at 1200 µg/mL [9]: 34.5%
6 | Oc1cc(Cl)ccc1Oc1ccc(Cl)cc1Cl [TRICLOSAN] | 16 (≈ 55.3 µM) | 78.1 | inhibition at 1333 µg/mL [10]: 10.9%
7 | O=C1c2cccc(O)c2C(=O)c2c(O)cccc21 [DANTHRON] | 250 (≈ 1040 µM) | 91.3 | –
8 | O=C(O)c1cc(O)c2c(c1)C(C1c3cccc(O)c3C(=O)c3c(O)cc(C(=O)O)cc31)c1cccc(O)c1C2=O (stereo not given) [SENNIDIN A] | > 250 | 83.7 | –
9 | O=C1c2cccc(O)c2C(=O)c2c(O)cc(CO)cc21 [ALOE-EMODIN] | > 250 | – | inhibition at 50 µg/mL [11]: 99.2%
10 | Cc1cc(O)c2c(c1)C(=O)c1cccc(O)c1C2=O [CHRYSOPHANOL] | 250 (≈ 983 µM) | 75 | –
11 | COc1cc(O)c2c(c1)C(=O)c1cc(C)cc(O)c1C2=O [PHYSCION] | > 250 | 120 | –
12 | O=C1c2ccc(O)cc2C(=O)c2ccc(O)cc21 [ANTHRAFLAVICACID] | 250 (≈ 1040 µM) | 98.2 | –
13 | O=C(O)c1cc(O)c2c(c1)C(=O)c1cccc(O)c1C2=O [RHEIN] | 10 (≈ 35.2 µM) | 75.2 | –
